Results as given in ChEMBL document CHEMBL1154929, “Novel tetrahydrochinoline derived CETP inhibitors” (Bioorg Med Chem Lett, 2010).

Legend:
[1] = molecular target: T1, Cholesteryl ester transfer protein (Homo sapiens, UniProt P11597); assay: Inhibition of CETP assessed as cholesterol ester transfer after 4 hrs by microemulsion based fluorescence assay
T1 sequence (P11597 whole entry): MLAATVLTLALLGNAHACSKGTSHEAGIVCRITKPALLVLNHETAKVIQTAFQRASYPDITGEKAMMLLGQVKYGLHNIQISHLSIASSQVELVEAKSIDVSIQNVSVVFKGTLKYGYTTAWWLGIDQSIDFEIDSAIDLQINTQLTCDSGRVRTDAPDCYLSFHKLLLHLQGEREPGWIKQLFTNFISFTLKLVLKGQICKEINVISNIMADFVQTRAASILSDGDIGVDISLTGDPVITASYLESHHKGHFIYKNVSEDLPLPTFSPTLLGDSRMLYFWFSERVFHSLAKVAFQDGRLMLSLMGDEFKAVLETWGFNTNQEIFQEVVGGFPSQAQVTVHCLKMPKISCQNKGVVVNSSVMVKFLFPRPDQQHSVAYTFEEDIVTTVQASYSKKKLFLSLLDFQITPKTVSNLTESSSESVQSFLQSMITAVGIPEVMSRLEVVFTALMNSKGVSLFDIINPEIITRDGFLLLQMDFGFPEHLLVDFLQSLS
Summary of the method: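 CETP-containing sample (1–3 µg CETP enriched from human plasma) incubated at 37 °C for 4 h with compound in DMSO and a liposome emulsion (1 vol donor, 1 vol buffer, 2 vol acceptor). Liposomes were made by dioxane injection into 50 mM Tris/HCl pH 7.3, 150 mM NaCl, 2 mM EDTA, then sonicated. Read-out was the fluorescence increase versus a DMSO control.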

[2] = molecular target: T1, Cholesteryl ester transfer protein; assay: Inhibition of human plasma CETP assessed as [3H]cholesterol ester transfer after 18 hrs by scintillation proximity assay; type: cell-free
Summary of the method: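 Scintillation proximity assay. HDL-³H-cholesteryl ester (~50,000 cpm) and biotin-LDL were incubated at 37 °C for 18 h with CETP (1 mg/ml stock) in […]/0.15 M NaCl/0.1% BSA/0.05% NaN₃ pH 7.4. Compound was dissolved in 10% DMSO/1% BSA. Streptavidin SPA beads were added with 1 h shaking, then scintillation counting. Buffer-only and CETP incubations served as controls.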

[3] = molecular target: T1, Cholesteryl ester transfer protein; assay: Inhibition of human plasma CETP assessed as cholesterol ester transfer after 24 hrs by fluorescence assay; type: cell-free
Summary of the method: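 Donor liposomes (12% v/v) and compound in DMSO (2% v/v) added to human plasma (86% v/v) and incubated at 37 °C for 24 h. Transfer was taken as the fluorescence change at 510/520 nm, compared with a DMSO control.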

[4] = Half life in rat plasma; type: ADME, organism-based
[5] = Half life in mouse plasma; type: ADME, organism-based
[6] = Half life in dog plasma; type: ADME, organism-based, Canis lupus familiaris
[7] = Oral bioavailability in rat; type: ADME, organism-based; details: in vivo
[8] = Oral bioavailability in dog; type: ADME, organism-based, Canis lupus familiaris; details: in vivo

Question: Which IC50 [1] does the source give for `CC1(C)Cc2nc(C3CCCC3)c(C(=O)c3ccc(C(F)(F)F)cc3)c(C3CCN(C(=O)OCc4ccccc4)CC3)c2[C@@H](O)C1` here?
Answer: 500 nM

Question: With `CC1(C)Cc2nc(C3CCCC3)c(C(=O)c3ccc(C(F)(F)F)cc3)c(CN3CCCCC3)c2[C@@H](O)C1` as the compound, how does the IC50 [1] read?
Answer: 15000 nM

Question: Which IC50 [1] does the source give for `CC1(C)Cc2nc(C3CCCC3)c(C(=O)c3ccc(C(F)(F)F)cc3)c(CCl)c2[C@@H](O)C1` here?
Answer: 15000 nM

Question: Which IC50 [1] does the source give for `O=C(c1ccc(C(F)(F)F)cc1)c1c(C2CCCC2)nc2c(c1C1CCCCC1)[C@@H](O)CC1(CCC1)C2` here?
Answer: 55 nM

Question: With `CCC(C)c1c(C(=O)c2ccc(C(F)(F)F)cc2)c(C2CCCC2)nc2c1[C@@H](O)CC(C)(C)C2` (stereo not given in full) as the compound, how does the IC50 [1] read?
Answer: 2000 nM

Question: For `CC1(C)Cc2nc(C3CCCC3)c(C(=O)c3ccc(C(F)(F)F)cc3)c(CC(F)(F)F)c2[C@@H](O)C1`, which IC50 [1] is on record?
Answer: 3000 nM

Question: With `CCOC(=O)c1c(C(=O)c2ccc(C(F)(F)F)cc2)c(C2CCCC2)nc2c1[C@@H](O)CC(C)(C)C2` as the compound, how does the IC50 [1] read?
Answer: > 20000 nM

Question: For `CC1(C)Cc2nc(C3CCCC3)c(C(=O)c3ccc(C(F)(F)F)cc3)c(C3CCNCC3)c2[C@@H](O)C1`, which IC50 [1] is on record?
Answer: > 20000 nM

Question: With `CC(C)c1nc2c(c(C3CCCCC3)c1[C@@H](O)c1ccc(C(F)(F)F)cc1)[C@@H](O)CC1(CCC1)C2` as the compound, how does the IC50 [1] read?
Answer: 70 nM

Question: With `CC1(C)Cc2nc(C3CCCC3)c(C(=O)c3ccc(C(F)(F)F)cc3)c(C3CCCCC3)c2[C@@H](O)C1` as the compound, how does the IC50 [1] read?
Answer: 60 nM

Question: Which IC50 [1] does the source give for `CC1(C)Cc2nc(C3CCCC3)c(C(=O)c3ccc(C(F)(F)F)cc3)c(N3CCCC3)c2[C@@H](O)C1` here?
Answer: 4000 nM

Question: With `CC(C)c1nc2c(c(C3CCCCC3)c1[C@@H](F)c1ccc(C(F)(F)F)cc1)[C@@H](O)CC(C)(C)C2` as the compound, how does the IC50 [1] read?
Answer: 30 nM

Question: What about the IC50 [2] of the same compound?
Answer: 23 nM

Question: What about the IC50 [3] of the same compound?
Answer: 75 nM

Question: What does the source list for `CC1(C)Cc2nc(C3CCCC3)c([C@@H](F)c3ccc(C(F)(F)F)cc3)c(C3CCCCC3)c2[C@@H](O)C1`?
Answer: IC50 [1]: 25 nM; half-life [4]: 7.2 h; half-life [5]: 5 h; IC50 [2]: 7 nM; half-life [6]: 8.6 h; bioavailability [7]: 44%; IC50 [3]: 50 nM; bioavailability [8]: 74%

Question: For `CC1(C)Cc2nc(C3CCCC3)c(Cc3ccc(C(F)(F)F)cc3)c(C3CCCCC3)c2[C@@H](O)C1`, which IC50 [1] is on record?
Answer: 39 nM

Question: What about the IC50 [3] of the same compound?
Answer: 300 nM

Question: With `CC(C)c1nc2c(c(C3CCCCC3)c1[C@@H](F)c1ccc(C(F)(F)F)cc1)[C@@H](O)CC1(CCC1)C2` as the compound, how does the IC50 [1] read?
Answer: 17 nM

Question: And the IC50 [2]?
Answer: 33 nM

Question: And the IC50 [3]?
Answer: 70 nM

Question: With `O[C@@H](c1ccc(C(F)(F)F)cc1)c1c(C2CCCC2)nc2c(c1C1CCCCC1)[C@@H](O)CC1(CCC1)C2` as the compound, how does the IC50 [1] read?
Answer: 100 nM

Question: What does the source list for `O[C@H]1CC2(CCC2)Cc2nc(C3CCCC3)c([C@@H](F)c3ccc(C(F)(F)F)cc3)c(C3CCCCC3)c21`?
Answer: IC50 [1]: 22 nM; IC50 [2]: 62 nM; IC50 [3]: 60 nM

Question: Which IC50 [1] does the source give for `CC1(C)Cc2nc(C3CCCC3)c([C@@H](F)c3ccc(C(F)(F)F)cc3)c(-c3ccc(F)cc3)c2[C@@H](O)C1` here?
Answer: 31 nM

Question: With `CC(C)c1nc2c(c(-c3ccc(F)cc3)c1[C@@H](F)c1ccc(C(F)(F)F)cc1)[C@@H](O)CC1(CCC1)C2` as the compound, how does the IC50 [1] read?
Answer: 24 nM

Question: For `CCc1c(C(=O)c2ccc(C(F)(F)F)cc2)c(C2CCCC2)nc2c1[C@@H](O)CC(C)(C)C2`, which IC50 [1] is on record?
Answer: 4500 nM

Question: For `CC(C)c1nc2c(c(C3CCCCC3)c1C(=O)c1ccc(C(F)(F)F)cc1)[C@@H](O)CC1(CCC1)C2`, which IC50 [1] is on record?
Answer: 33 nM

Question: With `CC1(C)Cc2nc(C3CCCC3)c(C(=O)c3ccc(C(F)(F)F)cc3)c(C3CC3)c2[C@@H](O)C1` as the compound, how does the IC50 [1] read?
Answer: 3000 nM

Question: With `CC1(C)Cc2nc(C3CCCC3)c(C(=O)c3ccc(C(F)(F)F)cc3)c(C3CCCC3)c2[C@@H](O)C1` as the compound, how does the IC50 [1] read?
Answer: 90 nM

Question: Which IC50 [1] does the source give for `O=C(c1ccc(C(F)(F)F)cc1)c1c(C2CCCC2)nc2c(c1C1CCCC1)[C@@H](O)CC1(CCC1)C2` here?
Answer: 70 nM

Question: With `CC(C)c1nc2c(c(C3CCCCC3)c1C(=O)c1ccc(C(F)(F)F)cc1)[C@@H](O)CC(C)(C)C2` as the compound, how does the IC50 [1] read?
Answer: 70 nM

Question: Which IC50 [1] does the source give for `CCCCCc1c(C(=O)c2ccc(C(F)(F)F)cc2)c(C2CCCC2)nc2c1[C@@H](O)CC(C)(C)C2` here?
Answer: 2000 nM

Question: For `CC(C)c1c(C(=O)c2ccc(C(F)(F)F)cc2)c(C2CCCC2)nc2c1[C@@H](O)CC(C)(C)C2`, which IC50 [1] is on record?
Answer: 600 nM

Question: With `CC(C)c1c(C(=O)c2ccc(C(F)(F)F)cc2)c(C2CCCC2)nc2c1[C@@H](O)CC1(CCC1)C2` as the compound, how does the IC50 [1] read?
Answer: 300 nM

Question: Which IC50 [1] does the source give for `CCCc1c(C(=O)c2ccc(C(F)(F)F)cc2)c(C2CCCC2)nc2c1[C@@H](O)CC1(CCC1)C2` here?
Answer: 600 nM

Question: For `CC(C)c1nc2c(c(C3CCCCC3)c1[C@@H](O)c1ccc(C(F)(F)F)cc1)[C@@H](O)CC(C)(C)C2` (relative stereo), which IC50 [1] is on record?
Answer: 80 nM

Question: Which IC50 [1] does the source give for `CC1(C)Cc2nc(C3CCCC3)c([C@@H](O)c3ccc(C(F)(F)F)cc3)c(C3CCCCC3)c2[C@@H](O)C1` (relative stereo) here?
Answer: 100 nM
